In ChEMBL document CHEMBL1275303, “Synthesis and antimicrobial activity of 2-substituted [4-(1,3,4-oxadiazol-2-yl methyl)] phthalazin-1(2H)-one derivatives” (2010):

Assays:
Escherichia coli [1] = test: Antimicrobial activity against Escherichia coli at 100 ug/mL after 24 hrs by well plate method; format: functional; conditions: read-out: IZ
Summary of the method: (§1)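 Agar well diffusion in nutrient agar. About 1 cm³ of a 24 h broth culture was placed in sterile dishes, and molten agar at 45 °C was poured over it and set. 6 mm wells were bored and filled with compound in DMSO (100 or 50). Plates were incubated 24 h at 37 °C, and the inhibition zone was read in mm. Duplicate runs, with standard deviation; amoxicillin as reference.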

Nannizzia gypsea [2] = test: Antimicrobial activity against Microsporum gypseum at 50 ug/mL after 72 hrs by well plate method; format: functional; conditions: read-out: IZ
Summary of the method: (§2)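 Antifungal well-plate assay on Sabouraud dextrose agar using a 72 h old broth culture of the fungal strain. Wells were filled with compound dissolved in DMSO (100 or 50), and the zone of inhibition around each well was measured. […] served as reference.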

Aspergillus flavus [3] = test: Antimicrobial activity against Aspergillus flavus at 100 ug/mL after 72 hrs by well plate method; format: functional; conditions: read-out: IZ
[4] = test system: Chrysosporium keratinophilum; test: Antimicrobial activity against Chrysosporium keratinophilum at 50 ug/mL after 72 hrs by well plate method; format: functional; conditions: read-out: IZ; summary of the method: as §2
Aspergillus flavus [5] = test: Antimicrobial activity against Aspergillus flavus at 50 ug/mL after 72 hrs by well plate method; format: functional; conditions: read-out: IZ
Candida albicans [6] = test: Antimicrobial activity against Candida albicans at 50 ug/mL after 72 hrs by well plate method; format: functional; conditions: read-out: IZ; summary of the method: as §2
Staphylococcus aureus [7] = test: Antimicrobial activity against Staphylococcus aureus at 50 ug/mL after 24 hrs by well plate method; format: functional; conditions: read-out: IZ; summary of the method: as §1
Bacillus subtilis [8] = test: Antimicrobial activity against Bacillus subtilis at 100 ug/mL after 24 hrs by well plate method; format: functional; conditions: read-out: IZ; summary of the method: as §1
Escherichia coli [9] = test: Antimicrobial activity against Escherichia coli at 50 ug/mL after 24 hrs by well plate method; format: functional; conditions: read-out: IZ; summary of the method: as §1
Salmonella typhi [10] = test: Antimicrobial activity against Salmonella typhi at 100 ug/mL after 24 hrs by well plate method; format: functional, Salmonella enterica subsp. enterica serovar Typhi; conditions: Salmonella enterica, read-out: IZ
Summary of the method: (§3)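 Agar well diffusion in nutrient agar: about 1 cm³ of a 24 h broth culture placed in a sterile dish, molten agar at 45 °C poured over it and allowed to set. 6 mm holes cut with a sterile cork borer and filled with compound solution in DMSO. Incubated 24 h at 37 °C; inhibition zone diameter read in mm. Run in duplicate, standard deviation calculated.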

Staphylococcus aureus [11] = test: Antimicrobial activity against Staphylococcus aureus at 100 ug/mL after 24 hrs by well plate method; format: functional; conditions: read-out: IZ; summary of the method: as §1
Candida albicans [12] = test: Antimicrobial activity against Candida albicans at 100 ug/mL after 72 hrs by well plate method; format: functional; conditions: read-out: IZ; summary of the method: as §2
[13] = test system: Chrysosporium keratinophilum; test: Antimicrobial activity against Chrysosporium keratinophilum at 100 ug/mL after 72 hrs by well plate method; format: functional; conditions: read-out: IZ; summary of the method: as §2
Salmonella typhi [14] = test: Antimicrobial activity against Salmonella typhi at 50 ug/mL after 24 hrs by well plate method; format: functional, Salmonella enterica subsp. enterica serovar Typhi; conditions: Salmonella enterica, read-out: IZ; summary of the method: as §3
Nannizzia gypsea [15] = test: Antimicrobial activity against Microsporum gypseum at 100 ug/mL after 72 hrs by well plate method; format: functional; conditions: read-out: IZ; summary of the method: as §2
Bacillus subtilis [16] = test: Antimicrobial activity against Bacillus subtilis at 50 ug/mL after 24 hrs by well plate method; format: functional; conditions: read-out: IZ; summary of the method: as §1

SMILES | zone of inhibition at 100 µg/mL (Escherichia coli [1]) [mm] | zone of inhibition at 50 µg/mL (Nannizzia gypsea [2]) [mm] | zone of inhibition at 100 µg/mL (Aspergillus flavus [3]) [mm] | zone of inhibition at 50 µg/mL [4] [mm] | zone of inhibition at 50 µg/mL (Aspergillus flavus [5]) [mm] | zone of inhibition at 50 µg/mL (Candida albicans [6]) [mm] | zone of inhibition at 50 µg/mL (Staphylococcus aureus [7]) [mm] | zone of inhibition at 100 µg/mL (Bacillus subtilis [8]) [mm] | zone of inhibition at 50 µg/mL (Escherichia coli [9]) [mm] | zone of inhibition at 100 µg/mL (Salmonella typhi [10]) [mm] | zone of inhibition at 100 µg/mL (Staphylococcus aureus [11]) [mm] | zone of inhibition at 100 µg/mL (Candida albicans [12]) [mm] | zone of inhibition at 100 µg/mL [13] [mm] | zone of inhibition at 50 µg/mL (Salmonella typhi [14]) [mm] | zone of inhibition at 100 µg/mL (Nannizzia gypsea [15]) [mm] | zone of inhibition at 50 µg/mL (Bacillus subtilis [16]) [mm]
O=c1c2ccccc2c(Cc2nnc(-c3ccsc3)o2)nn1Cc1cnc(Cl)s1 | 16 | 6.5 | 8.5 | 5.5 | 3.5 | 4.5 | 7 | 8 | 10 | 12 | 10 | 8.5 | 11.5 | 7 | 9.5 | 4
O=c1c2ccccc2c(Cc2nnc(-c3ccc(Cl)cc3)o2)nn1Cc1cnc(Cl)s1 | 9 | 1 | 5 | 2 | 2.5 | 3 | 7 | 5.5 | 5 | 9.5 | 10 | 6.5 | 4.5 | 5 | 4 | 3
Cc1ccccc1-c1nnc(Cc2nn(Cc3cnc(Cl)s3)c(=O)c3ccccc23)o1 | 6 | 1 | 2 | 0 | 1 | 0 | 0 | 5 | 6 | 5 | 2 | 3.5 | 3.5 | 3 | 3 | 2
O=c1c2ccccc2c(Cc2nnc(-c3ccc(Cl)nc3)o2)nn1Cc1cnc(Cl)s1 | 12 | 4 | 8 | 5.5 | 4 | 9.5 | 4 | 6 | 8 | 5 | 7 | 10.5 | 8.5 | 3 | 7.5 | 4
Cc1nnc(Cc2nn(CCN3CCOCC3)c(=O)c3ccccc23)o1 | 2.5 | 0 | 3.5 | 0 | 1 | 1 | 0 | 1 | 0 | 4.5 | 3.5 | 2.5 | 0 | 1.5 | 3.5 | 0
O=c1c2ccccc2c(Cc2nnc(C(F)(F)F)o2)nn1CCN1CCOCC1 | 3.5 | 2 | 5.5 | 2 | 2.5 | 0.5 | 0 | 5 | 0 | 2.5 | 0 | 3.5 | 4.5 | 0 | 4 | 2
O=c1c2ccccc2c(Cc2nnc(C3CC3)o2)nn1CCN1CCOCC1 | 5 | 3.5 | 5 | 0.5 | 2.5 | 2.5 | 0 | 5.5 | 1.5 | 6.5 | 1.5 | 4.5 | 2.5 | 2.5 | 6 | 3.5
O=c1c2ccccc2c(Cc2nnc(-c3ccc(F)cc3)o2)nn1CCN1CCOCC1 | 2 | 4 | 4 | 2.5 | 2 | 2.5 | 0 | 6 | 0 | 5 | 1 | 5.5 | 5.5 | 3.5 | 7.5 | 3
O=c1c2ccccc2c(Cc2nnc(-c3ccc(Cl)cc3)o2)nn1CCN1CCOCC1 | 7 | 1 | 1 | 0 | 0 | 1 | 5 | 4 | 3 | 4.5 | 8 | 3.5 | 1.5 | 3 | 3 | 2
Cc1ccccc1-c1nnc(Cc2nn(CCN3CCOCC3)c(=O)c3ccccc23)o1 | 5.5 | 1 | 3 | 0 | 1.5 | 0 | 1.5 | 4.5 | 2.5 | 5 | 3.5 | 1.5 | 2.5 | 2.5 | 2 | 2.5
O=c1c2ccccc2c(Cc2nnc(-c3ccsc3)o2)nn1CCN1CCOCC1 | 8.5 | 7.5 | 9.5 | 3.5 | 6.5 | 4.5 | 3.5 | 6 | 3.5 | 7.5 | 5 | 7.5 | 6.5 | 4.5 | 10.5 | 3
O=c1c2ccccc2c(Cc2nnc(-c3ccc(Cl)nc3)o2)nn1CCN1CCOCC1 | 5.5 | 4 | 8 | 1.5 | 4.5 | 6.5 | 3.5 | 9 | 1.5 | 6.5 | 7 | 10.5 | 4.5 | 3.5 | 9.5 | 4.5
